Most compounds without a hit are left out; they make up all but 4.1% or so of the library.
hERG protect = hERG (human) protection from proarrhythmic block; Q12809; CHO-hERG, FluxOR thallium flux, dofetilide IC70 present; activation (rescue from dofetilide block), less the hit threshold, % at 10 µM; actives 0.51% (n = 310,000); AID 1511;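 active = activation above the mean of controls blocked by dofetilide plus 5 SD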;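 also: thallium influx through hERG after potassium depolarization seen as dye fluorescence rise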
KCNQ1 pot = potentiates or activates the human KCNQ1 potassium channel | actives 0.35% (n = 310,000) | CHO-K1 KCNQ1, thallium flux FluxOR fluorescence; stronger effect = higher value | AID 2648 | B-score at 10 µM | P51787;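 active = fluorescence ratio B-score, a plate-corrected score, at least three library SD, with initial intensity B-score within 5 SD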
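Assay system: CHO-K1 cells stably expressing KCNQ1; Medium: assay buffer with matched DMSO; Also added: K+/Tl+ depolarizing stimulus; Dosing: single dose; Timing: dye 90 min, compound 20 min, room temperature; Measured by: kinetic FluxOR thallium fluorescence, 10-s 1-Hz baseline, 110-s post-stimulus read; Read-out: peak-minus-minimum fluorescence over initial fluorescence, negative-control normalized, B-scored.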
KCNQ1 inh = inhibitors of human KCNQ1 potassium channel. P51787. CHO-K1 KCNQ1, FluxOR thallium flux fluorescence; stronger effect = higher value. B-score at 10 µM. actives 1.3% (n = 310,000). AID 2642;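 active = compounds whose thallium flux B-score, printed positive for inhibition, exceeds three library SD while starting fluorescence stays within three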;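 also: channel opened by potassium depolarization with thallium stimulus after 20 min compound exposure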
Cl transport mod = KCC2 (human) Cl- transport modulation | AID 1456 | actives 2.2% (n = 190,000) | KCC2 cells, thallium flux FluoZin-2 fluorescence | Q9H2X9 | B-score of Tl+ flux slope (higher = more flux/activation; lower = inhibition) at 10 µM;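 active = thallium flux slope and its plate-corrected score both differing from the plate sample mean at a set confidence after two filtering rounds, in either direction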;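 also: slope of fluorescence scaled to starting intensity during 10 to 20 s after thallium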
KCNK3 inh = human KCNK3 channel inhibition, primary screen; O14649; CHO-KCNK3 thallium flux, FluxOR fluorescence; stronger effect = lower value; B-score at 10 µM; actives 0.84% (n = 340,000); AID 602410;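 active = B-score under library mean minus 4 SD, starting fluorescence ratio at most library mean plus 5 SD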;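 also: more negative B-score means stronger inhibition of thallium flux through KCNK3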
Target sequence (O14649 whole entry, looked up): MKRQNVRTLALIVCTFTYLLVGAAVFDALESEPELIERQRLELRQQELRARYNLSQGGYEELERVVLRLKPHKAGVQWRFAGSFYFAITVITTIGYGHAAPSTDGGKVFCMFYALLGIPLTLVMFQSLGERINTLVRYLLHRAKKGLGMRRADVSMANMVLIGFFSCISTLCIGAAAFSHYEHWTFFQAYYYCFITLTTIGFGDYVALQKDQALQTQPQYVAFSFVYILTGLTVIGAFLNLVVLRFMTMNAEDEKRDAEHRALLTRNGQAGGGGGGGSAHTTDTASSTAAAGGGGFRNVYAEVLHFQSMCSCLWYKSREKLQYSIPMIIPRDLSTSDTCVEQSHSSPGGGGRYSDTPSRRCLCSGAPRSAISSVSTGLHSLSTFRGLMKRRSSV
KCNK9 block = human KCNK9 channel inhibition; HEK293 KCNK9, FluxOR thallium flux fluorescence; stronger effect = lower value; B-score at 10 µM; actives 1.2% (n = 310,000);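 active = ratio B-score over 3 SD below the library mean, with starting fluorescence within 5 SD of its mean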;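 also: negative B-score means less thallium flux so channel inhibition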
Target sequence (Q9NPC2 whole entry, looked up): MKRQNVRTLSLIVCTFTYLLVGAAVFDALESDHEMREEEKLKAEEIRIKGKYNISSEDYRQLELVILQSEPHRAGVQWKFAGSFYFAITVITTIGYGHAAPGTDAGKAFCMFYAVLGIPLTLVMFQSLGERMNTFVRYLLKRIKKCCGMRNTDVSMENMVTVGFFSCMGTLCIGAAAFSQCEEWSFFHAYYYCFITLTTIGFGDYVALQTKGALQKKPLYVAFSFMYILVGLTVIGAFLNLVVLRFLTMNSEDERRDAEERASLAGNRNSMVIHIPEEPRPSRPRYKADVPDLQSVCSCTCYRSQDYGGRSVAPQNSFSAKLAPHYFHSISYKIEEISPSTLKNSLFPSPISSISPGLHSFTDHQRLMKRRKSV
KCC2 sec1 = KCC2 (human) modulation, secondary assay | actives 15% (n = 3,700) | HEK293-KCC2, thallium flux, FluoZin2 fluorescence; stronger effect = higher value | shares compounds with Cl transport mod | normalised thallium flux (F/F0 slope) at 10 µM;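 active = thallium flux slope above the same plate's solvent-only control mean plus 3 SD; inconclusive = the two replicate wells disagree; inactive = no significant difference from solvent-only control wells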
KCC2 bumet counter = bumetanide-insensitive thallium flux in KCC2 cells with ouabain, counter-screen | shares compounds with Cl transport mod | normalized thallium flux at 10 µM | AID 1714 | HEK293-KCC2 + bumetanide/ouabain, thallium flux FluoZin2; stronger effect = higher value | actives 49% (n = 3,700);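 active = thallium entry rate above the same plate's blocked-transporter control wells by more than 3 SD; inconclusive = the two repeat wells disagree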;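 also: raw slope of fluorescence over initial fluorescence between 10 and 20 s after thallium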
KCC2 secondary2 = confirmation of human KCC2 transport modulators; normalized thallium flux at 10 µM; AID 1715; HEK293-KCC2, thallium flux FluoZin2 fluorescence; actives lie on both sides; F/F0 rise rate, 10–20 s post-thallium; shares compounds with Cl transport mod; actives 23% (n = 3,700);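 active = thallium flux slope more than 3 SD above or below the plate's solvent-only control mean, mostly below; inconclusive = the two repeat wells disagreed; inactive = no significant shift from solvent-only controls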;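 also: raw slope with 0.1% DMSO as baseline and bumetanide as block control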
HEK counter1 = counter-screen for KCC2 modulators: effect in parental HEK293 cells; shares compounds with Cl transport mod; AID 1716; thallium flux rate (normalised fluorescence) at 10 µM; thallium flux FluoZin2, ouabain; baseline-ratio fluorescence slope, 10–20 s after thallium; actives 46% (n = 3,700);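 active = thallium flux rate significantly above the same plate's solvent-only control wells, beyond their mean plus 3 SD; inconclusive = the two replicate wells gave conflicting results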
KCC2 retest ouab = confirmation of human KCC2 modulators with ouabain; actives 48% (n = 3,700); raw Tl+ flux slope (below DMSO = inhibition, above = activation) at 10 µM; HEK293-KCC2, thallium flux FluoZin2 fluorescence; bidirectional: low = inhibitor, high = activator; shares compounds with Cl transport mod; AID 1717;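 active = thallium flux slope beyond 3 SD from same-plate DMSO control mean in most replicates, usually higher, sometimes lower; inconclusive = repeat tests gave conflicting results; inactive = no significant difference from controls in most replicates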;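 also: slope of initial-normalized fluorescence between seconds 10 and 20 after thallium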
HEK293 Tl flux2 = parental HEK flux effect, counter-screen 2 | actives 33% (n = 3,700) | HEK293 parental, thallium flux FluoZin-2 fluorescence slope | shares compounds with Cl transport mod | thallium flux slope at 10 µM;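 active = thallium flux slope above the same plate's solvent-control mean plus 3 SD in both duplicate wells; inconclusive = duplicate wells that disagreed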;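 also: run without ouabain in cells lacking the KCC2 cotransporter; slope of fluorescence scaled to its starting value between 10 and 20 s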
* hit, by the source's call; i = inactive; ? = inconclusive; / = not tested or not shown.

SMILES	hERG protect	KCNQ1 pot	KCNQ1 inh	Cl transport mod	KCNK3 inh	KCNK9 block	KCC2 sec1	KCC2 bumet counter	KCC2 secondary2	HEK counter1	KCC2 retest ouab	HEK293 Tl flux2
CCOc1cc2c(cc1C=O)OC(C)C2 (stereo not drawn)	-6	i	i	/	i	i	/	/	/	/	/	/
CCOC(=O)C1=C(C)NC2=C(C(=O)c3ccccc32)C1c1ccc(O)cc1 (stereo not drawn)	-2	i	i	-0.9	i	i	/	/	/	/	/	/
COc1ccc(Cl)cc1NC(=O)CN(C)C(=O)c1cn2ccccc2n1	/	/	/	/	i	/	/	/	/	/	/	/
O=C(NCc1cccnc1)c1ccc(COc2ccc(Cl)cc2Cl)o1	-4	i	i	-4.4*	i	i	0.0098	0.0072	0.029*	0.0036	0.015*	0.011
CCC1CN(C(=O)N2CCC(C(=O)NCc3ccco3)CC2)c2cc(C)ccc2O1 (stereo not drawn)	-21	i	i	/	i	i	/	/	/	/	/	/
CCN1CCN(C(=O)CN(C)S(=O)(=O)c2ccc(OC)c(C)c2)CC1	-11	i	i	/	i	i	/	/	/	/	/	/
O=C(N/N=C/c1ccc([N+](=O)[O-])s1)c1ccccc1	-8	i	i	6.4*	i	i	0.011	0.017*	0.035	?	0.028*	?
CS(=O)(=O)N(CCc1ccccc1)CC(=O)N1CCN(Cc2ccccc2)CC1	-9	i	i	-3.2*	i	i	0.0063	0.0053	0.033	0.0038	?	0.011
O=C(NC(=S)NCc1ccccc1)c1ccccc1	-12	i	i	22*	i	i	0.0063	0.036*	0.043*	0.029*	0.038*	0.03*
CCOc1ncccc1C(=O)N1CCN(Cc2ccc3c(c2)OCO3)CC1	-6	i	i	4.8*	i	i	0.016	0.0042	0.028	0.0077	0.018	0.0093
S=c1nccc(-c2ccc(Cl)cc2)[nH]1	-8	i	i	19*	i	i	0.01*	0.019*	0.041*	0.024*	0.032*	0.027*
O=C(/C=C/c1ccccc1)NCCSCc1ccccc1Cl	-6	i	i	-3.8*	i	i	0.0066	0.0048	0.034	0.0074	0.017*	0.011
O=C(NC(=S)Nc1ccc(Br)cn1)c1cccs1	4	13*	i	7.7*	i	i	0.0077	0.024*	0.036	0.017*	0.033*	0.018*
CCOC(=O)c1[nH]c(C=O)c(C(=O)OCC)c1C	4.9*	13*	i	26*	i	i	0.0059	0.051*	0.04*	0.029*	0.044*	0.031*
Cc1onc(-c2ccccc2)c1C(=O)NNC(=S)NC(=O)/C=C/c1ccccc1	-11	i	i	6.3*	i	i	0.013*	0.037*	0.035	0.017*	0.035*	0.012*
Cc1ccc2cccc(NC(=S)NC(=O)c3c(Br)cnn3C)c2n1	-14	i	i	5.7*	i	i	0.0067	0.015*	0.027	0.014*	0.029*	0.012*
Cc1ccc(Nc2nnc(SC/C(O)=C(\C#N)c3nc4ccccc4[nH]3)s2)c(C)c1	-10	i	i	-4.2*	i	i	?	0.0071	?	?	0.014*	0.012*
O=C(O)c1ncc(Cl)c(Cl)c1Cl	-2	i	i	0.029	i	i	/	/	/	/	/	/
CN(C(=O)c1cccc(C#N)c1)c1nnc(-c2cnccn2)s1	-3	i	i	/	i	i	0.011	0.0064	0.031	0.0075	0.023	?
CC(C)=CCN1CCN(Cc2c[nH]c3ccccc23)CC1CCO (stereo not drawn)	-7	i	i	/	i	i	/	/	/	/	/	/
CSc1cccc(NC(=O)C2CCN(S(=O)(=O)c3ccc(F)cc3)CC2)c1	-1	i	i	/	i	i	0.0077	0.0053	0.034	0.0044	?	0.01
O=C(Nc1cccc2nsnc12)c1cc2c(cc1Cl)Sc1nccn1S2(=O)=O	/	/	/	/	i	/	/	/	/	/	/	/
Cn1nc(OC(=O)Nc2ccc(F)cc2)cc1C(F)(F)F	-4	i	i	/	i	i	/	/	/	/	/	/
CCOc1ccc(C2/C(=C(\O)c3ccc4c(c3)OCCO4)C(=O)C(=O)N2CCN2CCOCC2)cc1OC (stereo not drawn)	-14	i	i	/	i	i	/	/	/	/	/	/
CCNC(=O)CSC1=N/C(=C\c2ccc(O)c(OCC)c2)C(=O)N1c1ccc(OC(F)F)cc1	-10	i	i	/	i	i	/	/	/	/	/	/
O=C(N/N=C\c1cn(-c2ccccc2)nc1-c1ccccc1)c1ccc(Br)o1	-9	i	13*	3.9*	i	-7.1*	0.0095	0.012*	0.035	0.013*	0.022	?
CN(c1ccccc1)S(=O)(=O)c1ccc(Cl)c(C(=O)Nc2ccc(N3CCOCC3)cc2)c1	-14	i	i	-2.7*	i	i	0.006	0.0062	0.029	0.0064	0.017	0.0094
CCOC(=O)c1ccc(NC(=S)Nc2ccccc2)cc1	-14	i	i	-1.6	i	i	/	/	/	/	/	/
Cc1cccc(C(=O)N/N=C/c2cc(Br)c(Br)o2)c1	-7	i	i	0.061	i	i	0.009	0.017*	0.033	0.0091*	?	0.0094
O=C1NC(=S)SC1=C1CCCC1	0	i	i	18*	i	i	0.0066	0.028*	0.042*	0.029*	0.037*	0.032*

Screening data deposited in PubChem BioAssay by several laboratories.
